Measurements from ChEMBL document CHEMBL3734720, “Synthesis of thiophene-thiosemicarbazone derivatives and evaluation of their in vitro and in vivo antitumor activities” (Eur J Med Chem, 2015).

How the values were obtained:
[1] = Antitumor activity against mouse EAT implanted in Balb/C mouse assessed as change in paw volume at 300 mg/kg, po administered on day 3 post tumor inoculation measured on day 12 by plethysmometer analysis (reference value: 125.5 +/- 7.5%); type: functional
[2] = test system: 786-0; experiment: Cell cycle arrest in human 786-0 cells assessed as accumulation at Sub G1 phase at 25 uM after 24 hrs by propidium iodide based flow cytometric analysis (reference value: 3.0 +/- 0.7%); type: functional
[3] = Antitumor activity against mouse EAT implanted in Balb/C mouse assessed as change in paw volume at 300 mg/kg, po administered on day 3 post tumor inoculation measured on day 15 by plethysmometer analysis (reference value: 166.5 +/- 6.0%); type: functional
[4] = Antitumor activity against mouse EAT implanted in Balb/C mouse assessed as change in paw volume at 100 mg/kg, po administered on day 3 post tumor inoculation measured on day 9 by plethysmometer analysis (reference value: 95.5 +/- 5.2%); type: functional
[5] = test system: HT-29; experiment: Antiproliferative activity against human HT-29 cells assessed as growth inhibition after 48 hrs by SRB assay; type: functional; settings: HT-29, 48 h
Outline: (§1)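 Cells exposed 48 h at 37 °C, 5% CO2 to 0.25, 2.5, 25 and 250 µg/mL in DMSO/RPMI (final DMSO 0.1%); doxorubicin standard at 0.025–25 µg/mL. Plates fixed with 50% TCA before (T0) and after treatment; protein content read by sulforhodamine B at 540 nm. GI50 (µM) from nonlinear regression of concentration–response curves; triplicate.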

[6] = Antiproliferative activity against human UACC62 cells assessed as growth inhibition after 48 hrs by SRB assay; type: functional; settings: UACC-62, 48 h; outline: as §1
[7] = test system: 786-0; experiment: Cytotoxicity against human 786-0 cells assessed as compound concentration required to cause 50% cell death after 24 hrs by SRB assay; type: functional; settings: 786-0, 24 h, read-out: LC50 (the source's name)
Outline: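 786-0 cells exposed 24 h to 25, 50, 100 and 200 µM; growth measured by sulforhodamine B staining of TCA-fixed cells (540 nm) with time-zero plate; LC50 (50% cell death) and TGI derived by non-linear regression.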

[8] = Antitumor activity against mouse EAT implanted in Balb/C mouse assessed as change in paw volume at 30 mg/kg, po administered on day 3 post tumor inoculation measured on day 9 by plethysmometer analysis (reference value: 95.5 +/- 5.2%); type: functional
[9] = Acute toxicity in Balb/C mouse assessed as survival rate at 400 mg/kg, po; type: organism-based; settings: in vivo
Outline: (§2)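 Fixed dose procedure following OECD guideline; Balb/C mice (20-35 g) fasted 16 h, groups of 5 given single oral doses stepwise at 600, 400 and 200 mgKg-1; survival and clinical signs of pain, suffering and impending death recorded per OECD guidance.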

[10] = Antiproliferative activity against human HaCaT cells assessed as growth inhibition after 48 hrs by SRB assay; type: cell-based; outline: as §1
[11] = test system: Mus musculus; experiment: Acute toxicity in Balb/C mouse assessed as pain, suffering and impending death at 200 to 400 mg/kg, po; type: organism-based; settings: in vivo; outline: as §2
[12] = Antitumor activity against mouse EAT implanted in Balb/C mouse assessed as change in paw volume at 100 mg/kg, po administered on day 3 post tumor inoculation measured on day 3 by plethysmometer analysis (reference value: 40.2 +/- 7.0%); type: functional
[13] = Antitumor activity against mouse EAT implanted in Balb/C mouse assessed as change in paw volume at 30 mg/kg, po administered on day 3 post tumor inoculation measured on day 6 by plethysmometer analysis (reference value: 86.1 +/- 5.7%); type: functional
[14] = test system: 786-0; experiment: Cell cycle arrest in human 786-0 cells assessed as accumulation at S phase at 25 uM after 24 hrs by propidium iodide based flow cytometric analysis (reference value: 14.6 +/- 1.3%); type: functional
[15] = test system: 786-0; experiment: Antiproliferative activity against human 786-0 cells assessed as growth inhibition after 48 hrs by SRB assay; type: functional; settings: 786-0, 48 h; outline: as §1
[16] = Antitumor activity against mouse EAT implanted in Balb/C mouse assessed as change in paw volume at 100 mg/kg, po administered on day 3 post tumor inoculation measured on day 6 by plethysmometer analysis (reference value: 86.1 +/- 5.7%); type: functional
[17] = test system: 786-0; experiment: Cytotoxicity against human 786-0 cells assessed as compound concentration required to inhibit total growth after 24 hrs by SRB assay; type: functional; settings: 786-0, 24 h
Outline: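 786-0 cells treated 24 h with 25, 50, 100 and 200 µM; growth measured by sulforhodamine B staining. Concentration giving total growth inhibition (TGI) calculated from the concentration–response data.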

[18] = Antitumor activity against mouse EAT implanted in Balb/C mouse assessed as change in paw volume at 30 mg/kg, po administered on day 3 post tumor inoculation measured on day 3 by plethysmometer analysis (reference value: 40.2 +/- 7.0%); type: functional
[19] = Antiproliferative activity against human NCI-ADR-RES cells assessed as growth inhibition after 48 hrs by SRB assay; type: functional; outline: as §1
[20] = Acute toxicity in Balb/C mouse assessed as survival rate at 200 mg/kg, po; type: organism-based; settings: in vivo; outline: as §2
[21] = Antitumor activity against mouse EAT implanted in Balb/C mouse assessed as change in paw volume at 30 mg/kg, po administered on day 3 post tumor inoculation measured on day 12 by plethysmometer analysis (reference value: 125.5 +/- 7.5%); type: functional
[22] = test system: 786-0; experiment: Cell cycle arrest in human 786-0 cells assessed as reduction in G1 phase at 25 uM after 24 hrs by propidium iodide based flow cytometric analysis (reference value: 46.7 +/- 0.8%); type: functional; design: scale not given: the % may be the effect or the level left
[23] = Antiproliferative activity against human PC3 cells assessed as growth inhibition after 48 hrs by SRB assay; type: functional; settings: PC-3, 48 h; outline: as §1
[24] = Antitumor activity against mouse EAT implanted in Balb/C mouse assessed as change in paw volume at 30 mg/kg, po administered on day 3 post tumor inoculation measured on day 15 by plethysmometer analysis (reference value: 166.5 +/- 6.0%); type: functional
[25] = test system: 786-0; experiment: Induction of cell death in human 786-0 cells assessed as phosphatidylserine externalization at 50 uM after 24 hrs by annexin V/7-amino-actinomycin D double staining based flow cytometric analysis (reference value: 3.8 +/- 0.5%); type: functional
[26] = test system: U-251; experiment: Antiproliferative activity against human U251 cells assessed as growth inhibition after 48 hrs by SRB assay; type: functional; settings: U-251, 48 h; outline: as §1
[27] = Antitumor activity against mouse EAT implanted in Balb/C mouse assessed as change in paw volume at 300 mg/kg, po administered on day 3 post tumor inoculation measured on day 9 by plethysmometer analysis (reference value: 95.5 +/- 5.2%); type: functional
[28] = test system: K562; experiment: Antiproliferative activity against human K562 cells assessed as growth inhibition after 48 hrs by SRB assay; type: functional; settings: K562, 48 h; outline: as §1
[29] = test system: 786-0; experiment: Cell cycle arrest in human 786-0 cells assessed as accumulation at G2/M phase at 25 uM after 24 hrs by propidium iodide based flow cytometric analysis (reference value: 35.7 +/- 0.9%); type: functional
[30] = Acute toxicity in Balb/C mouse assessed as survival rate at 600 mg/kg, po; type: organism-based; settings: in vivo; outline: as §2

## S=C(N/N=C/c1cccs1)Nc1ccc(Br)cc1
[1]
  Activity: 64%
[2]
  Activity: 5.4%
[3]
  Activity: 106%
[4]
  Activity: 73.7%
[5]
  GI50: 17.7 µM
[6]
  GI50: 71.1 µM
[7]
  CC50: 91.8 µM
[8]
  Activity: 57.1%
[9]
  survival: 100%
[10]
  GI50 at 48 h: 0.8 µM
[11]
  Activity: Non-toxic
[12]
  Activity: 33.4%
[13]
  Activity: 60.6%
[14]
  Activity: 13.9%
[15]
  GI50: 4.5 µM
[16]
  Activity: 78.1%
[17]
  TGI: 28 µM
[18]
  Activity: 26.8%
[19]
  GI50: 1.7 µM
[20]
  survival: 100%
[21]
  Activity: 36.3%
[22]
  Activity: 44.9%
[23]
  GI50: 79.4 µM
[24]
  Activity: 82%
[25]
  Activity: 21.9%
[26]
  GI50: 4.2 µM
[27]
  Activity: 72.8%
[28]
  GI50: > 100 µM
[29]
  Activity: 35.9%
[30]
  survival: 100%
